CHRM5 antagonist – CHRM5 antagonism in calcium assay | actives 0.59% (n = 360,000) | AID 624040 | P08912 | inhibition, % at 3 µM | CHO-hM5 cells, Fluo-8 calcium fluorescence, ACh EC80;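 active = inhibition above a per-plate cutoff, the mean of that plate's test compounds plus 3 SD, cut at about 27% in these data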
Target sequence (P08912 whole entry, looked up): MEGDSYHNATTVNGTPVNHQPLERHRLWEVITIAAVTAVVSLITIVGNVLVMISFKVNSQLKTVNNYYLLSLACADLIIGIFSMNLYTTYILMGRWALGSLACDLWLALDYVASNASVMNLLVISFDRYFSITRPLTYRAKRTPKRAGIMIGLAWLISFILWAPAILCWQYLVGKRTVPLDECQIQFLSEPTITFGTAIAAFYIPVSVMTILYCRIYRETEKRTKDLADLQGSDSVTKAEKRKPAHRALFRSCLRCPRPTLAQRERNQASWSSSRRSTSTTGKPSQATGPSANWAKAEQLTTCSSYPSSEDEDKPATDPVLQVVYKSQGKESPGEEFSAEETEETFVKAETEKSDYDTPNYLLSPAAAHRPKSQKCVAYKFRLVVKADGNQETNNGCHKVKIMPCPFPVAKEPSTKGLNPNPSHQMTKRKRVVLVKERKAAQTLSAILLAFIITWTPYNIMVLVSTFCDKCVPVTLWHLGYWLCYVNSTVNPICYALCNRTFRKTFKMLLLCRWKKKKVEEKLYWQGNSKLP
M4 antag – CHRM4 antagonism in calcium assay. P08173. CHO-hM4 cells, ACh EC80, Fluo-8 calcium fluorescence. inhibition, % at 3 µM. actives 0.73% (n = 360,000);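 active = inhibition above its plate's cutoff, the mean inhibition of sample wells plus 3 SD, cut at about 27% in these data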
M5 PAM – potentiates acetylcholine response at human M5 receptor; P08912; CHO-K1 hM5, Fluo-8 calcium, ACh EC20 PAM; 0% = ACh EC20, 100% = ACh EC100; activation, % at 3 µM; actives 0.3% (n = 360,000); AID 624038;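 active = activation above the run cutoff, the mean activation of all test compounds plus 3 SD, cut at about 18% in these data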
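Replicates: One well per compound, no replicates | System: Human M5 receptor in CHO-K1 cells | Benchmarks: Low control EC20 acetylcholine (0%), high control EC100 acetylcholine (100%) | Probe or stimulus: Acetylcholine, EC20 level | Times: Fluo-8 loading 80 min at 37 °C plus 30 min room temperature | Signal: Intracellular calcium via Fluo-8 fluorescence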
M4 PAM – potentiates acetylcholine response at human M4 receptor. activation, % at 3 µM. CHO-K1 hM4/Gqi5, Fluo-8 calcium fluorescence, ACh EC20; 0% = ACh EC20, 100% = maximal ACh. P08173. actives 0.4% (n = 360,000);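 active = activation above its plate's cutoff, the mean activation of sample wells plus 3 SD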
CHRM4 agonist – agonists of human muscarinic M4 receptor (CHRM4). P08173. CHO-K1 hM4/Gqi5, Fluo-8 calcium fluorescence; vehicle 0%, full acetylcholine response 100%. actives 0.14% (n = 360,000). activation, % at 3 µM;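 active = activation above the run mean over all test wells plus 3 SD, cut at about 32% in these data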;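 note: peak over basal fluorescence ratio per well then scaled between controls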
CHRM5 agonist – CHRM5 agonism in calcium assay; activation, % at 3 µM; CHO-K1 hM5 cells, Fluo-8 calcium fluorescence; 0% DMSO wells, 100% maximal acetylcholine response; P08912; actives 0.19% (n = 360,000);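 active = activation above the run's mean over test compounds plus 3 SD, cut at about 23% in these data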;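 note: signal is peak over basal fluorescence ratio across the kinetic read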
Large screens that a line does not name were inactive. This is a sample that favours compounds with a hit; in the whole collection about 1.9% have one here.

CCc1ccc2[nH]c(C(=O)Nc3ccc(C)c(F)c3)cc2c1	none
CSCCC(NC(=O)OC(C)(C)C)C(=O)NC(CC(C)C)C(N)=O (stereo not drawn)	M4 PAM 36
OCCCNc1c2c(nc3cc(-c4ccc(Cl)cc4)nn13)CCC2	none
CC(=O)Nc1ccc(C(=O)Nc2cc(C)on2)cc1	M4 antag 28
CCOC(=O)C(c1nc2ccccc2[nH]1)n1c(-c2ccccn2)nc2ccccc21 (stereo not drawn)	none
COc1ccc(S(=O)(=O)Nc2ccc(Cl)cn2)cc1	none
CC(C)(C)c1ccc(NC(=O)c2cc[n+]([O-])cc2)cc1	none
COc1ccc(-c2cc(=O)[nH]c3ccccc23)cc1	none
C=CCn1c(C)c(C(C)=O)c(N2CCCC2)nc1=S	M4 antag 72
N#Cc1cc(C(=O)c2ccccc2O)cn(-c2nccs2)c1=O	CHRM5 antagonist 28, M4 antag 36, CHRM4 agonist 71, CHRM5 agonist 68
CSc1ccc(/C=N/NC(=O)CN2CCN(Cc3ccccc3)CC2)cc1	none
CCN(CC)c1ccc2c(-c3ccc(S(=O)(=O)O)cc3S(=O)(=O)[O-])c3ccc(=[N+](CC)CC)cc-3oc2c1	CHRM4 agonist 78.5
CCOC(=O)CC1COCCN1C(=O)c1cc(COc2ccccc2SC)on1 (stereo not drawn)	none
CCOC(=O)c1[nH]cnc1C(=O)N1CCN(C(=O)OC(C)(C)C)CC1	M4 PAM 24.0
CCCc1cc(=O)[nH]c2nnc(SCC(=O)Nc3nccs3)n12	none
COC(=O)c1ccc(N2C(c3ccsc3)=Cc3cc4c(cc3C2CC(=O)c2ccco2)OCO4)cc1 (stereo not drawn)	M4 antag 30
CC(=O)N1CCN(c2ccccc2NC(=O)c2cc3ccccc3o2)CC1	none
Fc1ccc(CNC(=S)Nc2ccc(Cl)cc2)cc1	CHRM5 antagonist 31
Oc1cnn(-c2ccccc2)c1	M4 PAM 30.9
CC(C)Cn1c(=O)c(C(=O)Nc2ccccc2S(N)(=O)=O)c(O)c2ccccc21	none
CN(C)c1ccc(-c2csc(C(O)c3ccc(F)c(F)c3)n2)cc1 (stereo not drawn)	CHRM5 antagonist 37, M4 antag 46, CHRM4 agonist 102, CHRM5 agonist 50
O=C(Nc1ccc2cccnc2c1)c1ccc(Br)cc1	M4 PAM 15.4
c1ccc(-c2csc(Nc3ccccn3)n2)cc1	none
C=CCC[C@H](Cc1ccc(F)cc1)C(=O)OC[C@@H](Cc1c[nH]c2ccccc12)NC(=O)[C@H](CC=C)CC(=O)N(CCO)Cc1ccccc1	M4 antag 45
O=C(Oc1cccc2c(OC(=O)N3CCOCC3)cccc12)N1CCOCC1	none
O=c1c(/C=N\NS(=O)(=O)c2ccccc2)coc2ccc(Cl)cc12	CHRM5 antagonist 35
Cc1cccc(CS(=O)(=O)c2ncc(Cl)c(C(=O)NCc3ccc4c(c3)OCO4)n2)c1	M4 antag 33
CC(=O)c1c(N2CCCCC2)nc(=S)n(Cc2ccccc2)c1C	none
Cc1c(-n2cc(C(=O)c3cc(F)ccc3O)cc(C#N)c2=O)c(=O)n(-c2ccccc2)n1C	none
CC1=CC2=NC(=O)CC(C)(C(=O)N(CC(=O)NC3CCCC3)c3ccccc3C)N2C=C1 (stereo not drawn)	none
O=C1NC[C@H](c2ccccc2)OC(=O)[C@@H](Cc2ccc(F)cc2)C/C=C\C[C@H]1CC(=O)N(CCO)Cc1ccccc1	M4 antag 34, CHRM4 agonist 36
C=CC[C@@H](CC(=O)N(CCO)Cc1ccccc1)C(=O)NC[C@H](OC(=O)[C@@H](CC=C)Cc1ccc(F)cc1)c1ccccc1	M4 antag 30
COc1ccc(S(=O)(=O)N2CCOC23CCN(S(=O)(=O)c2ccc(F)cc2)CC3)cc1	M4 antag 29.1
O=C1CSC(=Nc2cccc(C(=O)O)c2)N1	M4 PAM 14.7
S=C(NCc1ccc(Cl)cc1)Nc1ccncc1	CHRM5 antagonist 41
COc1ccc(C=C(C(C)=O)C(=O)c2ccccc2)cc1	none
O=C(OCC#CCSc1nnc(-c2cccc3ccccc23)o1)c1cc2ccccc2o1	none
CC(=O)Nc1ccc(NC(=O)c2nc(S(=O)(=O)Cc3cccc(C)c3)ncc2Cl)cc1	none
COc1ccc(/C=C/C(=O)NCCc2c[nH]c3ccccc23)cc1OC	none
CN(CC(=O)Nc1ccccc1Cl)C(=O)c1ccc(Cl)c(S(=O)(=O)N2CCCCCC2)c1	none
Nc1nonc1NC(=O)CSc1ncccc1C(=O)O	none
CCOC(=O)c1c(C)nc2sc3c(=O)n(-c4ccc(C)cc4)cnc3c2c1-c1ccc(OC)cc1	none
CCC(=O)N1CCCc2cc(S(=O)(=O)N3CCN(c4ccccn4)CC3)ccc21	M5 PAM 33
CCCc1nnc(SCC(=O)N2CCCCC2)n1CC1CCCO1 (stereo not drawn)	none
CC(=O)c1c(O)cc(C)n(-c2ccc(F)cc2)c1=O	none
CC(C)[C@H](NC(=O)Cc1ccccc1)C(=O)OCc1cc(=O)n2c(n1)sc1ccccc12	none
Cc1sc2ncnc(NCC(O)c3ccccc3)c2c1C (stereo not drawn)	none
CS(=O)(=O)c1cc([N+](=O)[O-])c(Sc2nc3ccccc3[nH]2)c([N+](=O)[O-])c1	M4 antag 38.1
COc1ccccc1N1CCN(C(=O)c2ccc3noc(-c4ccccc4)c3c2)CC1	CHRM5 agonist 24.9
CN(c1ccccc1)S(=O)(=O)c1ccc(C(=O)NCc2cccs2)cc1	none
CCN1CCN(CC(=O)c2c[nH]c3ccc(C)cc23)CC1	none
O=C(N/N=C/c1ccccc1OC(=O)c1ccc2c(c1)OCO2)c1ccccc1	none
COc1ccccc1CNC(=O)Cn1nc(C)c([N+](=O)[O-])c1C	none
CCCCn1c(N)c(N(CC(C)C)C(=O)c2cccc(S(=O)(=O)N3CCCCCC3)c2)c(=O)[nH]c1=O	none
O=C(NC(=S)N1CCCCC1c1cccnc1)c1ccc(Br)cc1 (stereo not drawn)	M4 PAM 15
C=C1CC2C(CCC3(C)C2CCC3(O)C(C)=O)C2(C)CCC(=O)C=C12 (stereo not drawn)	none
C=CCn1c(O)c(CN2CCCCC2)c(C)c(C#N)c1=O	none
COc1cccc(NC(=O)COC(=O)c2c3c(nc4ccccc24)CCC(C)C3)c1 (stereo not drawn)	M4 antag 41
O=C(CN1CCOCC1)N1c2ccccc2Sc2ccc(Cl)cc21	none
Cc1ccc(NC(=S)N2CCN(S(C)(=O)=O)CC2)cc1C	none
O=C(NNc1ccccc1)Nc1cc(Cl)ccc1Cl	M5 PAM 19.0
Cc1ccccc1N1CCN(CCCN2C(=O)CC(=C(c3ccccc3)c3ccccc3)C2=O)CC1	M4 antag 38

High-throughput results from PubChem.
